PfGluPho inh: PfG6PD (Plasmodium falciparum) enzyme inhibition; PfGluPho enzyme, NADPH resazurin-diaphorase fluorescence; inhibition, % at 20 µM; hit rate 0.78% among 350,000;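 active means inhibition reaching at least a set limit at 20 µM in the primary screen, cut at about 59% in these data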;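 further: 0% = DMSO wells with substrate and 100% = DMSO wells lacking glucose-6-phosphate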
Diaph inh CS: counter-screen for diaphorase-based assays: diaphorase inhibitors and chemical oxidizers. diaphorase resazurin-to-resorufin fluorescence, NADH, 16 min; bacterial (C. kluyveri) enzyme, not human. inhibition, % at 20 µM. hit rate 0.69% among 190,000. AID 1217;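 active means primary screen inhibition at 20 µM above a set limit, cut at about 50% in these data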;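 further: plate controls were DMSO with full reaction for no effect and wells lacking NADH for full effect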
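Test system: Clostridium kluyveri diaphorase enzyme / Quantity: diaphorase at 0.14 U/mL in enzyme working solution / Incubation: 16-min room-temperature incubation before reading / Benchmarks: NADH-free wells as positive control, DMSO-only neutral wells / Signal: resorufin fluorescence 544/590 nm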
HKDC1 inhibitor: HKDC1 (human) hexokinase inhibition; recombinant HKDC1, G6PDH/diaphorase resazurin coupled fluorescence; inhibition, % at 20 µM; hit rate 0.16% among 340,000;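 active means inhibition above about 35% when tested at 20 µM, limit read from the data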;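 further: plate controls were DMSO wells with enzyme for no effect and DMSO wells lacking enzyme for full effect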
Target sequence (Q2TB90 whole entry, looked up): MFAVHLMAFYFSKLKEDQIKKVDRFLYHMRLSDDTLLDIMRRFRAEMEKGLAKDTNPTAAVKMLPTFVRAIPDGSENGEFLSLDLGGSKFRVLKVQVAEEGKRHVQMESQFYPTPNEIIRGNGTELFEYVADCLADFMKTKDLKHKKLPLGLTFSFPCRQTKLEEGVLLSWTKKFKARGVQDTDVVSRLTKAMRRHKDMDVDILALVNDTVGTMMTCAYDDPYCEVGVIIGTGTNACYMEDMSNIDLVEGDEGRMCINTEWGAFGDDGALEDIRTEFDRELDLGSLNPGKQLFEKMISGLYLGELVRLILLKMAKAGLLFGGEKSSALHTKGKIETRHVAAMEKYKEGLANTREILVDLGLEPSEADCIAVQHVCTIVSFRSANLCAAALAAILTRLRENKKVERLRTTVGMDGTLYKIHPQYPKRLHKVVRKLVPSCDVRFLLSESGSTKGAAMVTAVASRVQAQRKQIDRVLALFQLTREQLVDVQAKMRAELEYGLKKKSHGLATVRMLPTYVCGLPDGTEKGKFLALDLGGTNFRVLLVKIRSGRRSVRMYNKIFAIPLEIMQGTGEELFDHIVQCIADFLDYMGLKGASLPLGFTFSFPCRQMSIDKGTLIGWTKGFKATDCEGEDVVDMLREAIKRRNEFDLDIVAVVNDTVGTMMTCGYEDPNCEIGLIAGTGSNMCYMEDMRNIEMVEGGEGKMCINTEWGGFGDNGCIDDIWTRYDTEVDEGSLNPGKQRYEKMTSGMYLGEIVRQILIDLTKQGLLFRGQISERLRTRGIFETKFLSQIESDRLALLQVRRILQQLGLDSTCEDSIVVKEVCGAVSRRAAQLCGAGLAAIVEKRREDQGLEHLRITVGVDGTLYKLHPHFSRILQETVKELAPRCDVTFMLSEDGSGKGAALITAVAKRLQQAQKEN
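Test system: Recombinant HKDC1 (HK5) hexokinase enzyme, produced in-house | Input: HKDC1 at 5 µg/mL | Buffer or medium: Tris pH 8.0 buffer with MgCl2, Tween-20, BSA, BME | Schedule: 90 min reaction incubation at room temperature, dark | Technique: Resazurin-to-resorufin fluorescence via G6PDH and diaphorase coupling, 525/613 nm | Controls: DMSO wells with and without enzyme mix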
G6PDH CS: L. mesenteroides G6PDH inhibition counter-screen. Purified L. mesenteroides G6PDH, diaphorase/resazurin coupled fluorescence, 45 min. inhibition, % at 5 µM. hit rate 0.12% among 200,000; in the data active means inhibition above about 50%
HKDC1 act conf2: confirmation of human HKDC1 activators | inhibition, % at 20 µM | hit rate 14% among 740 | recombinant HKDC1, G6PDH/diaphorase resazurin fluorescence; hits give low values | shares compounds with HKDC1 inhibitor;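 active means inhibition at or below a set negative limit, negative inhibition meaning the enzyme was activated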
* marks the source's active call; other numbers are inactive results; / = not tested or not shown. This is a sample that favours compounds with a hit; in the whole collection about 1.3% have one here.

SMILES	PfGluPho inh	Diaph inh CS	HKDC1 inhibitor	G6PDH CS	HKDC1 act conf2
Cc1nc2[nH]c(=S)[nH]c(=O)c2nc1C	18	/	-5	/	/
N#Cc1c(N)n[nH]c1-c1cc2c([nH]1)CCCC2	1	24	2	3	/
Oc1c(CN2CCOCC2)ccc2ccccc12	22	41	23	60*	/
C[C@@H]1CN([C@@H](C)CO)C(=O)c2cc(NC(=O)c3ccccc3)ccc2O[C@@H](C)CCCCO[C@@H]1CN(C)S(=O)(=O)c1ccc(F)cc1	3	/	/	/	/
CCCC1CC(C(=O)NC(C(C)Cl)C2OC(SC)C(O)C(O)C2O)N(C)C1 (configuration not stated)	-9	/	0	/	/
CC(Sc1ccc(S(=O)(=O)N(C)C)cn1)C(=O)NC1CCCC1 (configuration not stated)	26	/	1	/	/
COc1ccc(-c2cc(C(=O)NNC(=S)NC(=O)c3c(-c4ccccc4)noc3C)[nH]n2)cc1	-55	34	-46	-9	-50*
CCCCC(CC)CN=C(N)NC(N)=NCCCCCCN=C(N)NC(N)=NCC(CC)CCCC (configuration not stated)	41	/	42*	/	46
CC(=O)c1ccc(NC(=O)CSc2nc3[nH]c(=O)cc(O)c3s2)cc1	-27	/	2	/	/
COc1ccc(Br)cc1CNC(=O)c1ccc2c(c1)N(C)CCS2	26	/	-3	/	/
COc1ccc(OCc2nc3ccccc3[nH]2)cc1	-6	-4	-10	-1	/
COc1ccccc1NC(=O)CSCc1ccc([N+](=O)[O-])cc1	11	20	-12	2	/
CC(=O)Nc1ccc(S(=O)(=O)NCCC(=O)OC(C)C(=O)c2ccc(C)cc2)cc1 (configuration not stated)	-8	/	35*	/	-16
COc1cccc2cc(C(=O)Nc3ccc(F)cc3)c(=Nc3ccc(C(=O)O)cc3)oc12	-9	62*	77*	0	9
Cc1ccc(C)c(-n2nnnc2Sc2nnnn2-c2ccccc2)c1	-5	/	47*	/	39
N=c1c(S(=O)(=O)c2ccccc2)cc2c(=O)n3ccccc3nc2n1Cc1ccco1	15	51*	5	0	/
Cn1cc(SCC(=O)NCc2ccc(F)cc2)c2ccccc21	-2	16	-5	8	/
Cc1c(Cl)cccc1NC(=O)Cn1cccc1	8	11	-11	-6	/
CCOC(=O)/C=C/C(=O)OCC(=O)Nc1ccc(Cl)cn1	1	8	7	8	/
O=C(Nc1cc(Cl)ccc1N1CCOCC1)c1ccc2c(c1)OCO2	16	/	/	/	/
O=C(Cc1ccc(Cl)cc1)Nc1ccc(N2CCCC2)cc1	3	1	-5	14	/
O=C(O)c1ccc(-c2nc(-c3ccc(Cl)cc3Cl)cs2)cc1	-23	5	-1	1	/
O=c1cc(O)c2sc(Nc3ccc(Cl)c(F)c3)nc2[nH]1	30	/	39*	/	-8
CC(C)(C)c1c(Cl)c(O)c(-c2ccccc2)c(=O)n1-c1ccccc1	-22	-10	36*	-2	41
C[n+]1c(-c2ccccc2)cc2c(=Cc3ccccc3)c3ccccc3n21	21	/	42*	/	-18
SMILES	PfGluPho inh	Diaph inh CS	HKDC1 inhibitor	G6PDH CS	HKDC1 act conf2
COCCCOc1cc(NCc2ccccc2)c2ncn(C(C)C)c2c1	48	/	4	/	/
Oc1ccc(N=Nc2c(O)ccc3ccccc23)cc1	26	26	12	-16	/
CCOC(=O)c1sc(N)c(C(=O)OCC)c1C	13	/	9	/	/
Cc1cc(OCC(=O)NNC(=S)NC(=O)c2ccc(Br)o2)ccc1Cl	5	/	-31	/	/
CN(C)CCNC(=O)c1cccc2nc3cccc(F)c3nc12	-2	/	-1	/	/
Cc1ccc(NC2c3ncccc3C(=O)N2c2ccccc2C)cc1C (configuration not stated)	29	21	56*	0	36
COc1ccc(C(=O)CNc2ccc3ccccc3c2)cc1	13	63*	9	24	/
Nc1nonc1-n1nnc(C(=O)N/N=C/c2ccc(Br)cc2)c1-c1ccc2c(c1)OCO2	-8	/	-2	/	/
CCCCCNC(=O)c1ccc2c(=O)[nH]c3c(C(=O)NCC4CCCO4)sc(=S)n3c2c1 (configuration not stated)	6	65*	25	-2	/
CCn1c(O)c(N=N)c2ccccc21	12	12	-1	-1	/
CCOc1ccc(Cl)cc1CSc1n[nH]c(C)n1	8	12	-5	13	/
Cc1ccc(-c2ccc(C(=O)Nc3cccc(F)c3)o2)c2ccccc12	28	8	10	28	/
CCOC(=O)Cn1c2ccc(F)cc2c2nc(C)sc21	23	15	-62	7	-37*
Cc1ccc(S(=O)(=O)N2C[C@H]3n4c(=O)ccc(=O)n4C[C@H](OC(=O)NCc4ccccc4)[C@@]3(O)C2)cc1	2	/	/	/	/
O=C1/C(=C\c2ccc(-c3ccccc3[N+](=O)[O-])o2)C(c2ccccc2)=NN1c1ccccc1	16	19	42*	-4	3
CCC(C)Sc1cccc(-c2nc3cc(C)ccn3c2NCc2ccccc2)c1 (configuration not stated)	34	/	4	/	/
COc1ccc(C(=O)Nc2ccccc2C(=O)NC2CC2)c(OC)c1OC	0	/	/	/	/
CCOC(=O)N/N=C/c1cn(CCCOc2ccc(C)cc2)c2ccccc12	-8	5	-1	-2	/
Cc1cccc(C(=O)Nc2cccc(C(=O)N/N=C/c3ccccn3)c2)c1	-9	/	-2	/	/
Cc1ccc([C@@H]2CC(=O)[C@@H]3CN(S(=O)(=O)c4ccccc4C)[C@H](c4ccc(Cl)cc4)C[C@@H]3N2S(=O)(=O)c2ccc(C)cc2)cc1	4	/	/	/	/
COc1ccccc1NC(=S)NN=C(C)c1ccccn1	25	/	-41	/	-61*
CCN1CCN(Cc2ccc(NC(=O)c3ccc(C)c(NC(=O)c4ccno4)c3)cc2C(F)(F)F)CC1	18	/	4	/	/
COc1ccc(CN2C(=O)c3cccnc3C2O)cc1 (configuration not stated)	14	0	41*	6	36
Cc1cc2c(N=O)c(NO)ccc2[nH]1	70*	22	-3	48	/
CCn1ncc(Br)c1C(=O)Nc1ccc(C(C)C)cc1	16	/	5	/	/
SMILES	PfGluPho inh	Diaph inh CS	HKDC1 inhibitor	G6PDH CS	HKDC1 act conf2
O=C1C=C(Nc2ccc(F)cc2)c2ccccc2C1=O	8	/	42*	/	4
S=c1[nH]c(-c2ccccc2)cn1/N=C/c1ccccc1Br	35	46	3	-6	/
O=C(Nc1ccc2c(c1)CCC2)c1ncoc1-c1ccccc1F	5	/	-2	/	/
Fc1cccc(CCN2CCNC[C@@H]2CC2CCCCC2)c1	3	/	-7	/	/
C=CC(=O)N1C/C(=C/c2ccccc2)C(=O)/C(=C\c2ccccc2)C1	33	/	38*	/	2
c1ccc(CCNc2nc(-c3ccncc3)cs2)cc1	-6	8	2	-7	/
CCCc1nc2sc3c(=O)n(N)cnc3c2c2c1COC(C)(C)C2	/	4	/	-7	/

Screening data from PubChem.
